Converted amounts (≈) assume the structure as drawn. Starred links: 1 amine or outer side, 2 acyl side, 3 side chain; linkers in the order of their positions; H or OH if unused. Non-standard residues stand in square brackets, D forms with d. Residues, ends and D or L forms follow the SMILES beside them. *: point of attachment. X1 = CCCCCC[C@@H](OC[C@@H](C)N[*:1])[C@@H](C)C(=O)[*:2]; X16 = CCCC[C@@H](C(=O)[*:2])N(CCCC)CCN[*:1]; Gly(cHept) = N[C@H](C(=O)O)C1CCCCCC1; aThr = C[C@H](O)[C@H](N)C(=O)O; NMeL = CN[C@@H](CC(C)C)C(=O)O; Chg = N[C@H](C(=O)O)C1CCCCC1; NMeNva = CCC[C@H](NC)C(=O)O; Dap = NC[C@H](N)C(=O)O; X15 = O=C(O)CCCNCCC*
Key:
Escherichia coli = assay: Inhibition of LspA in Escherichia coli CFT073imp4213 harboring outer membrane-permeable mutant assessed as inhibition of bacterial growth
Summary of the method: (§1)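 Read-out is the minimum inhibitory concentration, reported in µM.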

Escherichia coli CFT073 = assay: Inhibition of LspA in wild type Escherichia coli CFT073 assessed as inhibition of bacterial growth; summary of the method: as §1
[1] = Growth inhibition of Staphylococcus aureus USA300
[2] = Lipophilicity, logD of the compound at pH 7.4; conditions: buffer

SMILES	MIC (Escherichia coli) [µM]	MIC (Escherichia coli CFT073) [µM]	MIC [1] [µM]	logD ([2]; pH 7.4, logD)	logD ([2]; pH 7.4)
CCCCCCCCCC[C@H]1OC(=O)CNC(=O)[C@H]([C@H](C)O)NC(=O)[C@H](CO)NC(=O)[C@H]([C@H](C)CC)NC(=O)[C@H](CC(C)C)N(C)C(=O)[C@@H]1C	0.016 (≈ 0.0114 µg/mL)	5.4 (≈ 3.84 µg/mL)	25 (≈ 17.8 µg/mL)	–	–
CCCCCC[C@H]1OC(=O)CNC(=O)[C@H]([C@H](C)O)NC(=O)[C@H](CN)NC(=O)[C@H](C2CCCCC2)NC(=O)[C@H](CC)N(C)C(=O)[C@@H]1C	0.14 (≈ 0.0914 µg/mL)	8.8 (≈ 5.74 µg/mL)	> 100	–	–
CCCCCC[C@H]1OC(=O)CNC(=O)[C@H]([C@H](C)O)NC(=O)[C@H](CN)NC(=O)[C@H]([C@@H](C)O)NC(=O)[C@H](CC(C)C)N(C)C(=O)[C@@H]1C	50 (≈ 32.1 µg/mL)	> 100	> 100	–	–
CCCCCC[C@H]1OC(=O)CNC(=O)[C@H]([C@H](C)O)NC(=O)[C@H](CN)NC(=O)[C@H]([C@@H](C)OC)NC(=O)[C@H](CC(C)C)N(C)C(=O)[C@@H]1C	7.7 (≈ 5.06 µg/mL)	> 100	> 100	–	–
CCCCCC[C@H]1OC(=O)CNC(=O)[C@H]([C@H](C)O)NC(=O)[C@H](CN)NC(=O)[C@H](CCC(N)=O)NC(=O)[C@H](CC(C)C)N(C)C(=O)[C@@H]1C	> 100	> 100	> 100	–	–
CCCCCC[C@H]1OC(=O)CNC(=O)[C@H]([C@H](C)O)NC(=O)[C@H](CN)NC(=O)[C@H](Cc2ccccc2)NC(=O)[C@H](CC(C)C)N(C)C(=O)[C@@H]1C	0.8 (≈ 0.551 µg/mL)	50 (≈ 34.4 µg/mL)	> 100	–	–
CCCCCCCCCC[C@H]1OC(=O)CNC(=O)[C@H]([C@H](C)O)NC(=O)[C@H](CNC(=N)N)NC(=O)[C@H]([C@@H](C)CC)NC(=O)[C@H](CC(C)C)N(C)C(=O)[C@@H]1C	1.6 (≈ 1.2 µg/mL)	50 (≈ 37.6 µg/mL)	13 (≈ 9.79 µg/mL)	–	–
CC[C@@H](C)[C@@H]1NC(=O)[C@H](CC(C)C)N(C)C(=O)[C@H](C)[C@@H](CCCCC(C)(C)C)OC(=O)CNC(=O)[C@H]([C@H](C)O)NC(=O)[C@H](CN)NC1=O	0.035 (≈ 0.0239 µg/mL)	3.1 (≈ 2.12 µg/mL)	100 (≈ 68.3 µg/mL)	3	–
CCCCCC[C@H]1OC(=O)CNC(=O)[C@H]([C@H](C)O)NC(=O)[C@H](CN)NC(=O)[C@H](C2CCCCC2)NC(=O)[C@H](CCC)N(C)C(=O)[C@@H]1C	0.049 (≈ 0.0327 µg/mL)	3.5 (≈ 2.33 µg/mL)	> 100	–	–
CCCCCCCCCC[C@H]1OC(=O)CNC(=O)[C@H]([C@H](C)O)NC(=O)[C@H](CCN)NC(=O)[C@H]([C@@H](C)CC)NC(=O)[C@H](CC(C)C)N(C)C(=O)[C@@H]1C	0.39 (≈ 0.283 µg/mL)	25 (≈ 18.1 µg/mL)	13 (≈ 9.42 µg/mL)	–	–
CCCCCC[C@H]1OC(=O)CNC(=O)[C@H]([C@H](C)O)NC(=O)[C@H](CN)NC(=O)[C@H](CC(C)C)NC(=O)[C@H](CC(C)C)N(C)C(=O)[C@@H]1C	0.4 (≈ 0.262 µg/mL)	25 (≈ 16.4 µg/mL)	> 100	–	–
CCCC(C)(C)CC[C@H]1OC(=O)CNC(=O)[C@H]([C@H](C)O)NC(=O)[C@H](CN)NC(=O)[C@H]([C@H](C)CC)NC(=O)[C@H](CC(C)C)N(C)C(=O)[C@@H]1C	0.034 (≈ 0.0232 µg/mL)	3.1 (≈ 2.12 µg/mL)	100 (≈ 68.3 µg/mL)	3.2	–
CCCCCC[C@H]1OC(=O)CNC(=O)[C@H]([C@H](C)O)NC(=O)[C@H](CN)NC(=O)[C@H]([C@H](C)CC)NC(=O)[C@H](CC(C)C)N(C)C(=O)[C@@H]1C	0.053 (≈ 0.0347 µg/mL)	8.6 (≈ 5.63 µg/mL)	> 100	–	–
CCCCCCCCCC[C@H]1OC(=O)CNC(=O)[C@H]([C@H](C)O)NC(=O)[C@H](CO)NC(=O)[C@H]([C@@H](C)CC)NC(=O)[C@H](CC(C)C)N(C)C(=O)[C@@H]1C	0.016 (≈ 0.0114 µg/mL)	9.4 (≈ 6.69 µg/mL)	25 (≈ 17.8 µg/mL)	–	–
CCCCCC[C@H]1OC(=O)CNC(=O)[C@H]([C@H](C)O)NC(=O)[C@H](CN)NC(=O)[C@H](c2ccccc2)NC(=O)[C@H](CC(C)C)N(C)C(=O)[C@@H]1C	1.6 (≈ 1.08 µg/mL)	71 (≈ 47.9 µg/mL)	> 100	–	–
CC(C)C[C@H]1C(=O)N[C@@H](C2CCCCC2)C(=O)N[C@@H](CN)C(=O)N[C@@H]([C@H](C)O)C(=O)NCC(=O)O[C@H](CCCCCCC(C)(C)O)[C@@H](C)C(=O)N1C	0.55 (≈ 0.406 µg/mL)	15 (≈ 11.1 µg/mL)	> 100	2.2	–
CCCCCC[C@H]1OC(=O)CNC(=O)[C@H]([C@H](C)O)NC(=O)[C@H](CN)NC(=O)[C@H](C2CCCCC2)NC(=O)[C@H](CC(C)C)N(C)C(=O)[C@@H]1C	0.059 (≈ 0.0402 µg/mL)	3.1 (≈ 2.11 µg/mL)	> 100	–	–
CCCCCCCCCC[C@H]1OC(=O)CNC(=O)[C@H]([C@H](C)O)NC(=O)[C@H](C)NC(=O)[C@H]([C@@H](C)CC)NC(=O)[C@H](CC(C)C)N(C)C(=O)[C@@H]1C	25 (≈ 17.4 µg/mL)	100 (≈ 69.6 µg/mL)	25 (≈ 17.4 µg/mL)	–	–
CCCCCCCCCC[C@H]1OC(=O)CNC(=O)[C@H]([C@H](C)O)NC(=O)[C@H](CN)NC(=O)[C@H]([C@@H](C)CC)NC(=O)[C@H](CC(C)C)N(C)C(=O)[C@@H]1C	0.03 (≈ 0.0213 µg/mL)	2.2 (≈ 1.56 µg/mL)	13 (≈ 9.24 µg/mL)	–	–
CC[C@@H](C)[C@@H]1NC(=O)[C@H](CC(C)C)N(C)C(=O)[C@H](C)[C@@H](CCCCCC(F)(F)F)OC(=O)CNC(=O)[C@H]([C@H](C)O)NC(=O)[C@H](CN)NC1=O	0.39 (≈ 0.276 µg/mL)	25 (≈ 17.7 µg/mL)	> 100	2	–
CCCCCCCCCC[C@H]1OC(=O)CNC(=O)[C@H]([C@H](C)O)NC(=O)[C@H](Cc2c[nH]cn2)NC(=O)[C@H]([C@@H](C)CC)NC(=O)[C@H](CC(C)C)N(C)C(=O)[C@@H]1C	6.3 (≈ 4.8 µg/mL)	100 (≈ 76.2 µg/mL)	25 (≈ 19.1 µg/mL)	–	–
CCCCCCCCCC[C@H]1OC(=O)CNC(=O)[C@H]([C@H](C)O)NC(=O)[C@H](CN)NC(=O)[C@H]([C@H](C)CC)NC(=O)[C@H](CC(C)C)N(C)C(=O)[C@@H]1C	0.011 (≈ 0.00782 µg/mL)	2.1 (≈ 1.49 µg/mL)	15 (≈ 10.7 µg/mL)	4.6	–
CCCC[C@H]1C(=O)N(C)[C@@H](CC(C)C)C(=O)N[C@@H](C2CCCCC2)C(=O)N[C@@H](CN)C(=O)N[C@@H]([C@H](C)O)C(=O)NCCN1CCCC (cyclo([Chg][Dap][aThr][X16][NMeL]))	0.1 (≈ 0.0666 µg/mL)	6.3 (≈ 4.2 µg/mL)	100 (≈ 66.6 µg/mL)	–	–
CCCCCC[C@H]1OC[C@@H](C)NC(=O)[C@H](COCCCNCCCC(=O)O)NC(=O)[C@H](CN)NC(=O)[C@H](C2CCCCCC2)NC(=O)[C@H](CCC)N(C)C(=O)[C@@H]1C (cyclo([Dap]S(X15)[X1][NMeNva][Gly(cHept)]))	0.78 (≈ 0.632 µg/mL)	100 (≈ 81 µg/mL)	> 100	–	–
CCC[C@H]1C(=O)N[C@@H](C2CCCCCC2)C(=O)N[C@@H](CN)C(=O)N[C@@H]([C@H](C)O)C(=O)NCC(=O)O[C@H](CC2CC3CCC2C3)[C@@H](C)C(=O)N1C (stereo in doubt; 26) [listing 1 of 2 here]	–	–	100 (≈ 70.5 µg/mL)	2.8	–
CCC[C@H]1C(=O)N[C@@H](C2CCCCCC2)C(=O)N[C@@H](CN)C(=O)N[C@@H]([C@H](C)O)C(=O)NCC(=O)O[C@H](CC2CC3CCC2C3)[C@@H](C)C(=O)N1C (stereo in doubt; 26) [listing 2 of 2 here]	0.041 (≈ 0.0289 µg/mL)	0.97 (≈ 0.684 µg/mL)	–	–	–
CCC[C@H]1C(=O)N[C@@H](C2CCCCCC2)C(=O)N[C@@H](CN)C(=O)N[C@@H]([C@H](C)O)C(=O)NCC(=O)O[C@H](CC2CC3CCC2C3)[C@@H](C)C(=O)N1C (stereo in doubt; 27) [listing 1 of 2 here]	–	–	–	–	2.9
CCC[C@H]1C(=O)N[C@@H](C2CCCCCC2)C(=O)N[C@@H](CN)C(=O)N[C@@H]([C@H](C)O)C(=O)NCC(=O)O[C@H](CC2CC3CCC2C3)[C@@H](C)C(=O)N1C (stereo in doubt; 27) [listing 2 of 2 here]	0.009 (≈ 0.00634 µg/mL)	0.78 (≈ 0.55 µg/mL)	–	–	–

Reference: ChEMBL document CHEMBL4665734, “Optimization of globomycin analogs as novel gram-negative antibiotics” (Bioorg Med Chem Lett, 2020)
